According to ChEMBL document CHEMBL1138889, “Development of N-2,4-pyrimidine-N-phenyl-N'-phenyl ureas as inhibitors of tumor necrosis factor alpha (TNF-alpha) synthesis. Part 1” (Bioorg Med Chem Lett, 2006):

What was measured:
[1] = molecular target: T1, Mitogen-activated protein kinase 14 (Homo sapiens, UniProt Q16539); experiment: Inhibition of LPS-stimulated TNFalpha production in human THP1 cells at 1 uM; type: functional, cell-based; conditions: THP-1
Method in brief: (§1)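 THP-1 human monocytic cells, in duplicate cultures, were preincubated with or without inhibitor for 15 min. TNF-α release was then stimulated with LPS at 1 µg/ml final. Secreted TNF-α was quantified by ELISA 4 h after stimulation. Cell viability after the 4 h incubation was assessed by MTS assay.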

[2] = molecular target: T1, Mitogen-activated protein kinase 14; experiment: Inhibition of LPS-stimulated TNFalpha production in human THP1 cells; type: functional, cell-based, THP-1; method in brief: as §1

T1 sequence (Q16539 whole entry): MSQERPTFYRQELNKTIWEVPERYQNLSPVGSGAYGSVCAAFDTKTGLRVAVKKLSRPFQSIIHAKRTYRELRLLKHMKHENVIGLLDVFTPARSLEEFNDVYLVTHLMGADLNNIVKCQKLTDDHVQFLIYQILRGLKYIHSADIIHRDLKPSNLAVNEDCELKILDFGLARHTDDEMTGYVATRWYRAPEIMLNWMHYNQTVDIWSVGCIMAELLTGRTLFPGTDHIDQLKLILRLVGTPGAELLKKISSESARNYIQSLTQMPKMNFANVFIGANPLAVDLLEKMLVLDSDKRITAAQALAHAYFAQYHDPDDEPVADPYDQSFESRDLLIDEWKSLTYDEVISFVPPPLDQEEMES

Row | SMILES | inhibition [1] [%] | IC50 [2] [nM]
1 | C[C@H](Nc1nccc(N(C(=O)Nc2c(Cl)cccc2Cl)c2ccc(F)cc2)n1)C(C)(C)O | 63 | –
2 | COC[C@H](C)Nc1nccc(N(C(=O)Nc2ccccc2Cl)c2ccc(N(C)C)cc2)n1 | – | > 5000
3 | Cc1ccccc1NC(=O)N(c1ccc(N(C)C)cc1)c1ccnc(N[C@@H](C)c2ccccc2)n1 | – | > 5000
4 | COC[C@H](C)Nc1nccc(N(C(=O)Nc2ccc(C(F)(F)F)cc2)c2ccc(F)cc2)n1 | – | > 5000
5 | O=C(Nc1ccccc1Cl)N(c1ccc(F)cc1)c1ccnc(NC2CCOCC2)n1 | – | 539
6 | C[C@H](Nc1nccc(N(C(=O)Nc2ccccc2Cl)c2ccc(F)cc2)n1)c1ccccc1 (stereo in doubt; 5h) | – | 843
7 | C[C@H](Nc1nccc(N(C(=O)Nc2ccccc2Cl)c2cccc(F)c2)n1)c1ccccc1 | – | 6160
8 | C[C@H](Nc1nccc(N(C(=O)Nc2ccccc2Cl)c2ccccc2)n1)C(C)(C)O | – | 718
9 | COCC(C)Nc1nccc(N(N)C(=O)Nc2ccccc2Cl)n1 (single isomer, unassigned) | – | > 5000
10 | COC[C@H](C)Nc1nccc(N(C)C(=O)Nc2ccccc2C)n1 | – | > 5000
11 | CCCS(=O)(=O)N1CCC(Nc2nccc(N(C(=O)Nc3ccccc3Cl)c3ccc(F)cc3)n2)CC1 | – | 1420
12 | COc1ccc(N(C(=O)Nc2ccccc2Cl)c2ccnc(N[C@@H](C)C(C)(C)O)n2)cc1 | – | 92
13 | COC[C@H](C)Nc1nccc(N(C(=O)Nc2ccccc2F)c2ccc(F)cc2)n1 | – | 2880
14 | CN1CCN(c2nccc(N(C(=O)Nc3ccccc3Cl)c3ccc(F)cc3)n2)CC1 | – | > 5000
15 | Cc1ccccc1NC(=O)N(c1ccc(F)cc1)c1ccnc(N[C@@H](C)C(C)(C)O)n1 | – | 176
16 | COC[C@H](C)Nc1nccc(N(C(=O)Nc2ccccc2C)c2ccc(F)cc2)n1 | – | 3650
17 | COc1ccc(N(C(=O)Nc2ccccc2C)c2ccnc(N[C@@H](C)C(C)(C)O)n2)cc1 | – | 135
18 | COC[C@H](C)Nc1nccc(N(C(=O)Nc2ccccc2C)c2ccccc2)n1 | – | 1000
19 | C[C@H](Nc1nccc(N(C(=O)Nc2ccccc2Cl)c2ccc(F)cc2)n1)C(C)(C)O | – | 122
20 | C[C@H](Nc1nccc(N(C(=O)Nc2ccccc2Cl)c2ccc(F)cc2)n1)c1ccccc1 (stereo in doubt; 5i) | – | > 5000
21 | CCOC(=O)N1CCC(Nc2nccc(N(C(=O)Nc3ccccc3Cl)c3ccc(F)cc3)n2)CC1 | – | 3610
22 | COC[C@H](C)Nc1nccc(N(C(=O)Nc2ccccc2Cl)c2ccc(F)cc2)n1 | – | 3100
23 | O=C(Nc1ccccc1Cl)N(c1ccc(F)cc1)c1ccnc(N2CCOCC2)n1 | – | > 5000
